Experimental data reported in ChEMBL document CHEMBL5058577, “EUbOPEN Chemogenomics Library 2 (Multiplex)” (2022).

System: U2OS
Experiment: Multiplex assay against U2OS
Assay type: toxicity, cell-based
Settings: human
In short: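 Live cells were stained at seeding with Hoechst33342, BioTracker Green Microtubule Cytoskeleton Dye, MitoTracker Red and Annexin V Alexa Fluor 680. Following compound addition, they were imaged on a CQ1 microscope at 37°C and 5% CO2 and gated by CellPathfinder machine learning into Hoechst high-intensity objects or normal cells, with normal cells split into healthy, pyknosed or fragmented nuclei and pyknosed cells into mitotic or apoptotic. Tubulin, mitochondrial-mass and membrane-permeability phenotypes are per cents of healthy-nucleus cells.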

[1] = 12 h, 1 µM, compound concentration 1 uM, replicate 1
[2] = 12 h, 1 µM, compound concentration 1 uM, replicate 2
[3] = 12 h, 10 µM, compound concentration 10 uM, replicate 1
[4] = 12 h, 10 µM, compound concentration 10 uM, replicate 2
[5] = 24 h, 1 µM, compound concentration 1 uM, replicate 1
[6] = 24 h, 1 µM, compound concentration 1 uM, replicate 2
[7] = 24 h, 10 µM, compound concentration 10 uM, replicate 1
[8] = 24 h, 10 µM, compound concentration 10 uM, replicate 2
[9] = 48 h, 1 µM, compound concentration 1 uM, replicate 1
[10] = 48 h, 1 µM, compound concentration 1 uM, replicate 2
[11] = 48 h, 10 µM, compound concentration 10 uM, replicate 1
[12] = 48 h, 10 µM, compound concentration 10 uM, replicate 2

With `Cc1c(CC(=O)O)c2cccnc2n1Cc1ccc(S(C)(=O)=O)cc1C(F)(F)F` [FEVIPIPRANT] the “Population Apoptotic (%)” value [1] was 80%, the “Population Fragmented Nuclei (%)” value [1] was 25% and the “Population Healthy Nuclei (%)” value [1] was 64%. The “Population Hoechst High Intensity Objects (%)” value [1] was 1%, the “Population Membrane Permeable-Phenotype (%)” value [1] was 2% and the “Population Mitochondria Different-Phenotype (%)” value [1] was 2%. For the same compound, the “Population Mitotic Cells (%)” value [1] was 19%, the “Population Normal (%)” value [1] was 98% and the “Population Pyknosed Nuclei (%)” value [1] was 9%. The “Population Tubulin-Different-Phenotype (%)” value [1] was 0%, the “Total Cell Count” value [1] was 224 and the “Population Apoptotic (%)” value [2] was 50%. The “Population Fragmented Nuclei (%)” value [2] was 22%, the “Population Healthy Nuclei (%)” value [2] was 72% and the “Population Membrane Permeable-Phenotype (%)” value [2] was 8%. For the same compound, the “Population Mitochondria Different-Phenotype (%)” value [2] was 1%, the “Population Mitotic Cells (%)” value [2] was 50% and the “Population Pyknosed Nuclei (%)” value [2] was 5%. The “Population Tubulin-Different-Phenotype (%)” value [2] was 9%, the “Total Cell Count” value [2] was 118 and the “Population Apoptotic (%)” value [3] was 90%. For the same compound, the “Population Fragmented Nuclei (%)” value [3] was 27%, the “Population Healthy Nuclei (%)” value [3] was 65% and the “Population Hoechst High Intensity Objects (%)” value [3] was 2%. The “Population Membrane Permeable-Phenotype (%)” value [3] was 3%, the “Population Mitochondria Different-Phenotype (%)” value [3] was 0% and the “Population Mitotic Cells (%)” value [3] was 9%. The “Population Normal (%)” value [3] was 97%, the “Population Pyknosed Nuclei (%)” value [3] was 7% and the “Population Tubulin-Different-Phenotype (%)” value [3] was 1%. For the same compound, the “Total Cell Count” value [3] was 287, the “Population Apoptotic (%)” value [4] was 100% and the “Population Fragmented Nuclei (%)” value [4] was 22%. For the same compound, the “Population Healthy Nuclei (%)” value [4] was 73%, the “Population Hoechst High Intensity Objects (%)” value [4] was 0% and the “Population Membrane Permeable-Phenotype (%)” value [4] was 8%. For the same compound, the “Population Mitochondria Different-Phenotype (%)” value [4] was 3%, the “Population Mitotic Cells (%)” value [4] was 0% and the “Population Normal (%)” value [4] was 99%. The “Population Pyknosed Nuclei (%)” value [4] was 3%, the “Population Tubulin-Different-Phenotype (%)” value [4] was 4% and the “Total Cell Count” value [4] was 116. The “Population Apoptotic (%)” value [5] was 80%, the “Population Fragmented Nuclei (%)” value [5] was 20% and the “Population Healthy Nuclei (%)” value [5] was 71%. The “Population Hoechst High Intensity Objects (%)” value [5] was 2%, the “Population Membrane Permeable-Phenotype (%)” value [5] was 1% and the “Population Mitochondria Different-Phenotype (%)” value [5] was 3%. The “Population Mitotic Cells (%)” value [5] was 20%, the “Population Normal (%)” value [5] was 97% and the “Population Pyknosed Nuclei (%)” value [5] was 8%. For the same compound, the “Population Tubulin-Different-Phenotype (%)” value [5] was 1%, the “Total Cell Count” value [5] was 256 and the “Population Apoptotic (%)” value [6] was 66%. The “Population Fragmented Nuclei (%)” value [6] was 17%, the “Population Healthy Nuclei (%)” value [6] was 74% and the “Population Hoechst High Intensity Objects (%)” value [6] was 0%. The “Population Membrane Permeable-Phenotype (%)” value [6] was 9%, the “Population Mitochondria Different-Phenotype (%)” value [6] was 0% and the “Population Mitotic Cells (%)” value [6] was 33%. The “Population Normal (%)” value [6] was 100%, the “Population Tubulin-Different-Phenotype (%)” value [6] was 10% and the “Total Cell Count” value [6] was 145. The “Population Apoptotic (%)” value [7] was 96%, the “Population Fragmented Nuclei (%)” value [7] was 20% and the “Population Healthy Nuclei (%)” value [7] was 70%. The “Population Hoechst High Intensity Objects (%)” value [7] was 0%, the “Population Membrane Permeable-Phenotype (%)” value [7] was 5% and the “Population Mitochondria Different-Phenotype (%)” value [7] was 3%. The “Population Mitotic Cells (%)” value [7] was 3%, the “Population Normal (%)” value [7] was 99% and the “Population Pyknosed Nuclei (%)” value [7] was 8%. The “Population Tubulin-Different-Phenotype (%)” value [7] was 3%, the “Total Cell Count” value [7] was 326 and the “Population Apoptotic (%)” value [8] was 100%. For the same compound, the “Population Fragmented Nuclei (%)” value [8] was 12%, the “Population Healthy Nuclei (%)” value [8] was 78% and the “Population Hoechst High Intensity Objects (%)” value [8] was 1%. For the same compound, the “Population Membrane Permeable-Phenotype (%)” value [8] was 8%, the “Population Mitochondria Different-Phenotype (%)” value [8] was 2% and the “Population Mitotic Cells (%)” value [8] was 0%. For the same compound, the “Population Normal (%)” value [8] was 98%, the “Total Cell Count” value [8] was 119 and the “Population Apoptotic (%)” value [9] was 65%. For the same compound, the “Population Fragmented Nuclei (%)” value [9] was 18%, the “Population Healthy Nuclei (%)” value [9] was 71% and the “Population Hoechst High Intensity Objects (%)” value [9] was 2%. For the same compound, the “Population Membrane Permeable-Phenotype (%)” value [9] was 4%, the “Population Mitochondria Different-Phenotype (%)” value [9] was 3% and the “Population Mitotic Cells (%)” value [9] was 34%. For the same compound, the “Population Normal (%)” value [9] was 97%, the “Population Pyknosed Nuclei (%)” value [9] was 10% and the “Population Tubulin-Different-Phenotype (%)” value [9] was 2%. The “Total Cell Count” value [9] was 379, the “Population Apoptotic (%)” value [10] was 90% and the “Population Fragmented Nuclei (%)” value [10] was 20%. For the same compound, the “Population Healthy Nuclei (%)” value [10] was 67%, the “Population Membrane Permeable-Phenotype (%)” value [10] was 8% and the “Population Mitochondria Different-Phenotype (%)” value [10] was 5%. For the same compound, the “Population Mitotic Cells (%)” value [10] was 9%, the “Population Pyknosed Nuclei (%)” value [10] was 12% and the “Population Tubulin-Different-Phenotype (%)” value [10] was 9%. The “Total Cell Count” value [10] was 187, the “Population Apoptotic (%)” value [11] was 91% and the “Population Fragmented Nuclei (%)” value [11] was 17%. For the same compound, the “Population Healthy Nuclei (%)” value [11] was 73%, the “Population Hoechst High Intensity Objects (%)” value [11] was 1% and the “Population Membrane Permeable-Phenotype (%)” value [11] was 4%. The “Population Mitochondria Different-Phenotype (%)” value [11] was 3%, the “Population Mitotic Cells (%)” value [11] was 8% and the “Population Normal (%)” value [11] was 98%. For the same compound, the “Population Pyknosed Nuclei (%)” value [11] was 8%, the “Population Tubulin-Different-Phenotype (%)” value [11] was 3% and the “Total Cell Count” value [11] was 408. For the same compound, the “Population Apoptotic (%)” value [12] was 100%, the “Population Fragmented Nuclei (%)” value [12] was 15% and the “Population Healthy Nuclei (%)” value [12] was 76%. For the same compound, the “Population Hoechst High Intensity Objects (%)” value [12] was 3%, the “Population Membrane Permeable-Phenotype (%)” value [12] was 5% and the “Population Mitochondria Different-Phenotype (%)” value [12] was 1%. For the same compound, the “Population Mitotic Cells (%)” value [12] was 0%, the “Population Normal (%)” value [12] was 96% and the “Total Cell Count” value [12] was 158.
